The record followed here is ChEMBL document CHEMBL1125321, “Synthesis and biological activity of 13-epi-avermectins: potent anthelmintic agents with an increased margin of safety” (J Med Chem, 1992).

Structures are written as SMILES.

The subject of one data set is Artemia salina. Briefly: Compound is evaluated in vitro for brine shrimp (Artemia salina) activity. Type of data set: functional.
Data set [1] in a line: Compound is evaluated for acute toxicity in mice. The class given is organism-based. As to conditions: mouse, in vivo. An outline of the steps: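 Male CD-1 mice, groups of five per dose randomly allocated; several doses given orally in vehicle by calibrated syringe with blunt-tipped needle. Deaths counted 7 days after dosing; estimated LD50 derived by the method of dose-pair responses.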

The test system of another data set is Trichostrongylus axei. The data set is described as follows: Compound is evaluated in vivo for anthelmintic activity against Trichostrongylus axei (T.a) parasite in sheep; activity at 0.1 mg/kg. Type of data set: functional. The method in brief:
(§1)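 Sheep with patent infections randomly assigned; one sheep per compound, two vehicle-only controls. Single oral dose 0.1 mg/kg. Necropsy 7 days post-dose, residual worm burdens counted. Efficacy as % reduction from control, scored 0 = <50%, 1 = 51-75%, 2 = 76-95%, 3 = >95%.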

A further data set relates to Haemonchus contortus. The data set is described as follows: Compound is evaluated in vivo for anthelmintic activity against Haemonchus contortus (H.c) parasite in sheep; activity at 0.1 mg/kg. Type of data set: functional. An outline of the steps:
as §1

For data set [2], the system named is Teladorsagia circumcincta. Briefly: Compound is evaluated in vivo for anthelmintic activity against Ostertagia circumcincta (Os. c) parasite in sheep; activity at 0.1 mg/kg. Type of data set: functional. The method in brief: as §1
In data set [3] the test system is Trichostrongylus colubriformis. The data set is described as follows: Compound is evaluated in vivo for anthelmintic activity against Trichostrongylus colubriformis (T.c) parasite in sheep; activity at 0.1 mg/kg. Type of data set: functional. An outline of the steps: as §1
For data set [4], the system named is Cooperia. The data set is described as follows: Compound is evaluated in vivo for anthelmintic activity against Cooperia species (C. species) parasite in sheep; activity at 0.1 mg/kg. The class given is functional. An outline of the steps:
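Sheep with patent nematode infections, randomly assigned to treatment or control; one sheep per compound, two vehicle-only controls. Single oral dose of 0.1 mg/kg. Necropsy 7 days after dosing to count residual worm burdens. Efficacy is % reduction from control, scored 0 = <50%, 1 = 51–75%, 2 = 76–95%, 3 = >95%.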

In data set [5] the test system is Oesophagostomum columbianum. Briefly: Compound is evaluated in vivo for anthelmintic activity against Oesophagostomum columbianum (Oe. c) parasite in sheep; activity at 0.1 mg/kg. Type of data set: functional. An outline of the steps:
as §1

In data set [6] the test system is Cooperia. The data set is described as follows: Compound is evaluated in vivo for anthelmintic activity against Cooperia species (C. species) parasite in sheep; activity at 0.1 mg/kg; value ranges from 76-95%. Type of data set: functional. The method in brief: as §1

For `CC[C@H](C)[C@H]1O[C@@]2(C[C@@H]3C[C@@H](C/C=C(\C)[C@H](O[C@@H]4C[C@H](OC)C(O[C@H]5C[C@H](OC)[C@@H](O)[C@H](C)O5)[C@H](C)O4)[C@@H](C)/C=C/C=C4\CO[C@@H]5[C@H](O)C(C)=C[C@@H](C(=O)O3)[C@]45O)O2)C[C@H](O)[C@@H]1C` (some centres undefined), the IC100 with Artemia salina stood at 20850 ng/mL.

`CC[C@H](C)[C@H]1O[C@]2(C=C[C@@H]1C)C[C@@H]1C[C@@H](C/C=C(\C)[C@H](O[C@@H]3C[C@H](OC)C(O[C@H]4C[C@H](OC)[C@@H](O)[C@H](C)O4)[C@H](C)O3)[C@@H](C)/C=C/C=C3\CO[C@@H]4[C@H](O)C(C)=C[C@@H](C(=O)O1)[C@]34O)O2` (some centres undefined): the IC100 with Artemia salina stood at 10415 ng/mL.

As a reminder, the LD50 is the dose expected to kill half of the subjects tested. Lower therefore signals a more toxic substance. As for `CC[C@H](C)[C@H]1O[C@@]2(C[C@@H]3C[C@@H](C/C=C(\C)[C@H](O[C@H]4C[C@H](OC)C(O[C@H]5C[C@H](OC)[C@@H](O)[C@H](C)O5)[C@H](C)O4)[C@@H](C)/C=C/C=C4\CO[C@@H]5[C@H](O)C(C)=C[C@@H](C(=O)O3)[C@]45O)O2)C[C@H](O)[C@@H]1C` (some centres undefined), in [1], the LD50 turned out to be 540 mg/kg. Further, the Activity (in the data set on Trichostrongylus axei; in the data set with Haemonchus contortus; in data set [2]; in data set [3]; in the data set with Cooperia [4]; in data set [5]) was >95% each time. In addition, the IC100 with Artemia salina worked out at 650 ng/mL.

In data set [1], `CC[C@H](C)[C@H]1O[C@]2(C=C[C@@H]1C)C[C@@H]1C[C@@H](C/C=C(\C)[C@H](O[C@H]3C[C@H](OC)C(O[C@H]4C[C@H](OC)[C@@H](O)[C@H](C)O4)[C@H](C)O3)[C@@H](C)/C=C/C=C3\CO[C@@H]4[C@H](O)C(C)=C[C@@H](C(=O)O1)[C@]34O)O2` (some centres undefined) had an LD50 of 160 mg/kg. The Activity in the data set with Trichostrongylus axei is recorded as >95%; in the data set with Haemonchus contortus, >95%; in data set [2], >95%; in data set [3], >95%; with Cooperia [6], 76%; in data set [5] it was >95%. The compound further had an IC100 in the data set with Artemia salina of 870 ng/mL.

As for `CC[C@H](C)[C@H]1O[C@]2(C=C[C@@H]1C)C[C@@H]1C[C@@H](C/C=C(\C)[C@@H](O[C@H]3C[C@H](OC)[C@@H](O[C@H]4C[C@H](OC)[C@@H](O)[C@H](C)O4)[C@H](C)O3)[C@@H](C)/C=C/C=C3\CO[C@@H]4[C@H](O)C(C)=C[C@@H](C(=O)O1)[C@]34O)O2` [ABAMECTIN COMPONENT B1A], the LD50 in data set [1] came out at 19 mg/kg. The compound also came in with an IC100 in the data set with Artemia salina of 356 ng/mL.

In the case of `CCC(C)C1O[C@]2(C=C[C@@H]1C)C[C@@H]1CC(C/C=C(\C)[C@@H](OC3C[C@H](OC)[C@@H](OC4C[C@H](OC)[C@@H](O)[C@H](C)O4)[C@H](C)O3)[C@@H](C)/C=C/C=C3\COC4[C@H](O)C(C)=CC(C(=O)O1)[C@]34O)O2` (some centres undefined) [AVERMECTIN B1A], the Activity (in the data set with Trichostrongylus axei; in the data set with Haemonchus contortus; in data set [2]; in data set [3]; in the data set with Cooperia [4]; in data set [5]) was >95% in each case.

In the case of `COC1CC(OC2C(C)OC(O[C@@H]3/C(C)=C/C[C@@H]4C[C@@H](C[C@]5(CC(O)[C@H](C)[C@@H](C(C)C)O5)O4)OC(=O)[C@@H]4C=C(C)[C@@H](O)[C@H]5OC/C(=C\C=C\[C@@H]3C)[C@]54O)CC2OC)OC(C)C1O` (some centres undefined) [AVERMECTIN B2], the LD50 in data set [1] was determined as 50 mg/kg. The Activity (in the data set with Trichostrongylus axei; in the data set on Haemonchus contortus; in [2]; in data set [3]; in the data set with Cooperia [4]; in [5]) was >95% each time. In the data set with Artemia salina, the IC100 was 220 ng/mL.
